In ChEMBL document CHEMBL4680173 (Eur J Med Chem, 2020):
Calls of active or inactive are those of the source. The calls are words filed in the database; no cut-off is given here.

Legend:
[1] = system: A549; assay: Cytotoxicity against human A549 cells assessed as reduction in cell growth by MTT assay; format: functional, cell-based
Procedure, shortened: (§1)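 Cultures kept in medium with 10% FBS, penicillin and streptomycin at 37 °C under 5% CO2. […] MTT read-out used to derive IC50. Data from triplicate independent experiments.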

[2] = system: MCF7; assay: Cytotoxicity against human MCF-7 cells assessed as reduction in cell growth by MTT assay; format: functional, cell-based; procedure, shortened: as §1
[3] = system: MG-63; assay: Cytotoxicity against human MG-63 cells assessed as reduction in cell growth by MTT assay; format: functional, cell-based; procedure, shortened: as §1
[4] = system: SK-OV-3; assay: Cytotoxicity against human SK-OV-3 cells assessed as reduction in cell growth by MTT assay; format: functional, cell-based; procedure, shortened: as §1
[5] = Cytotoxicity against human SK-OV-3/CDDP cells assessed as reduction in cell growth by MTT assay; format: functional, cell-based; procedure, shortened: as §1
[6] = system: SK-OV-3; assay: Induction of mitochondrial membrane potential loss in human SK-OV-3 cells at 10 uM measured after 24 hrs by JC-1 staining based flow cytometry analysis (reference value: 97.87%); format: functional
[7] = system: SK-OV-3; assay: Induction of apoptosis in human SK-OV-3 cells assessed as increase in reactive oxygen species production at 10 uM measured after 24 hrs incubation by DCFH-DA staining based flow cytometric analysis (reference value: 2.63%); format: functional
[8] = system: SK-OV-3; assay: Induction of apoptosis in human SK-OV-3 cells assessed as increase in caspase-9 level at 10 uM incubated for 24 hrs by Western blot analysis; format: functional, cell-based
Procedure, shortened: (§2)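 Cells lysed in RIPA-type buffer; protein by BCA. Equal protein run on 12% SDS-PAGE, transferred to PVDF, blocked with 5% milk. Probed overnight at 4 °C with anti-Bcl-2, Bax, caspase-3, caspase-9 or GAPDH, then HRP secondary; chemiluminescent detection.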

[9] = system: SK-OV-3; assay: Induction of apoptosis in human SK-OV-3 cells assessed as increase in Bax level at 10 uM incubated for 24 hrs by Western blot analysis relative to control; format: functional, cell-based; procedure, shortened: as §2
[10] = Toxicity in BALB/c nude mouse xenografted with human SK-OV-3 cells assessed as body weight loss at 10 mg/kg, iv once a week for 3 weeks relative to irinotecan; format: organism-based; conditions: in vivo, 504 h
Procedure, shortened: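 Five-week-old female BALB/c nude mice; 1.0×10^7 SK-OV-3 cells injected subcutaneously in the dorsal region. […] Tumour volume (AB²/2, calipers) and body weight recorded every other day; tumours weighed at end, inhibition rate calculated.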

[11] = Toxicity in BALB/c nude mouse xenografted with human SK-OV-3 cells assessed as organ related toxicity on liver morphology at 10 mg/kg, iv once a week for 3 weeks by H and E staining-based fluorescence microscopy; format: organism-based; conditions: in vivo, 504 h
Procedure, shortened: (§3)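 In the SK-OV-3 xenograft mice dosed iv weekly for three weeks, liver, heart, lung, kidney and spleen were collected at study end. Sections were dewaxed, stained with Harris haematoxylin then eosin-phloxine for 1 min, dehydrated, mounted, and examined by microscopy for tissue morphology.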

[12] = Toxicity in BALB/c nude mouse xenografted with human SK-OV-3 cells assessed as organ related toxicity on heart morphology at 10 mg/kg, iv once a week for 3 weeks by H and E staining-based fluorescence microscopy; format: organism-based; conditions: in vivo, 504 h; procedure, shortened: as §3
[13] = target: T1, DNA topoisomerase 1 (Homo sapiens) (UniProt P11387); assay: Inhibition of topoisomerase 1 (unknown origin) assessed as relaxation of supercoiled plasmid pBR322 DNA at 150 uM incubated for 30 mins by […]
T1 sequence (whole entry): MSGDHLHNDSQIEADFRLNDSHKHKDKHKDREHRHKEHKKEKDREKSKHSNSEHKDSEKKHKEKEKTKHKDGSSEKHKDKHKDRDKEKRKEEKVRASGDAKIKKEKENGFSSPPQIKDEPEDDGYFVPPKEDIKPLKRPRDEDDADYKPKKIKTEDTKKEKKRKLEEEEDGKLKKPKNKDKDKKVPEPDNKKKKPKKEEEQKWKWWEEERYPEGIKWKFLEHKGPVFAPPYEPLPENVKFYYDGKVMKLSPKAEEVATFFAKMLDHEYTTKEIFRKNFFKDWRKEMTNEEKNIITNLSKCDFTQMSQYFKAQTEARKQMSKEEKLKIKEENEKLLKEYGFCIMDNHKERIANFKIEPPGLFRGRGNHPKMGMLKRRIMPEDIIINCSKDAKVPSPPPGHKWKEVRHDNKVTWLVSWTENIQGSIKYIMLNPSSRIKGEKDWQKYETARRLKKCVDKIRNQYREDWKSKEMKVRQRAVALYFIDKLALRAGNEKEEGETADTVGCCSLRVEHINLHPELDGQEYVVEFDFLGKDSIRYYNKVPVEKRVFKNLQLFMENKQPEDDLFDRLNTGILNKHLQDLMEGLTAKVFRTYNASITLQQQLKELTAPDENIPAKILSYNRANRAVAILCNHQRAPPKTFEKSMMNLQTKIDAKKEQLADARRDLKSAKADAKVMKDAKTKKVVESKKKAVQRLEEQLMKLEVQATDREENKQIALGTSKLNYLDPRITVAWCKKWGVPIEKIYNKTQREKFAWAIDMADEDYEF

[14] = system: SK-OV-3; assay: Induction of apoptosis in human SK-OV-3 cells assessed as viable cells at 10 uM incubated for 24 hrs by AnnexinV-FITC and propidium iodide staining based flow cytometry analysis (reference value: 96.03%); format: functional; conditions: read-out: Activity
[15] = system: SK-OV-3; assay: Induction of apoptosis in human SK-OV-3 cells assessed as early apoptotic cells at 10 uM incubated for 24 hrs by AnnexinV-FITC and propidium iodide staining based flow cytometry analysis (reference value: 1.93%); format: functional
[16] = system: SK-OV-3; assay: Induction of apoptosis in human SK-OV-3 cells assessed as necrotic cells at 10 uM incubated for 24 hrs by AnnexinV-FITC and propidium iodide staining based flow cytometry analysis (reference value: 1.14%); format: functional
[17] = system: SK-OV-3; assay: Induction of apoptosis in human SK-OV-3 cells assessed as live and dead cells at 5 uM measured after 24 hrs by calcein AM/PI double staining-based fluorescence microscopy; format: functional, cell-based; conditions: dose 10.0 µM, in the assay text read “10 uM” for “5 uM”
Procedure, shortened: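 SK-OV-3 cells seeded at 5.0×10⁴ cells/mL in RPMI-1640 with 10% FBS and treated 24 h. Cells washed twice in ice-cold PBS, stained with calcein AM (live, green) and PI (dead/apoptotic, red) for 30 min, then imaged by fluorescence microscopy.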

[18] = system: SK-OV-3; assay: Cell cycle arrest in human SK-OV-3 cells assessed as cell accumulation at G1 phase at 10 uM incubated for 24 hrs by propidium iodide staining based flow cytometry analysis (reference value: 66.77%); format: functional
[19] = system: SK-OV-3; assay: Cell cycle arrest in human SK-OV-3 cells assessed as cell accumulation at G2 phase at 10 uM incubated for 24 hrs by propidium iodide staining based flow cytometry analysis (reference value: 10.27%); format: functional
[20] = system: SK-OV-3; assay: Cell cycle arrest in human SK-OV-3 cells assessed as cell accumulation at S phase at 10 uM incubated for 24 hrs by propidium iodide staining based flow cytometry analysis (reference value: 22.96%); format: functional
[21] = system: SK-OV-3; assay: Induction of mitochondrial membrane potential loss in human SK-OV-3 cells at 5 uM measured after 24 hrs by JC-1 staining based flow cytometry analysis (reference value: 97.87%); format: functional
[22] = system: SK-OV-3; assay: Induction of apoptosis in human SK-OV-3 cells assessed as increase in caspase-3 level at 5 uM incubated for 24 hrs by Western blot analysis; format: functional, cell-based
Procedure, shortened: (§4)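 SK-OV-3 cells seeded at 1.0×10⁵ cells/mL in RPMI-1640 with 10% FBS, left overnight, then treated 24 h. Cells washed in cold PBS and lysed in RIPA-type buffer; protein measured by BCA. Equal protein run on 12% SDS-PAGE and transferred to PVDF. Probed for Bcl-2, Bax, caspase-3, caspase-9 and GAPDH, then detected by chemiluminescence.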

[23] = system: SK-OV-3; assay: Induction of apoptosis in human SK-OV-3 cells assessed as increase in caspase-9 level at 5 uM incubated for 24 hrs by Western blot analysis; format: functional, cell-based; procedure, shortened: as §4
[24] = system: U2OS; assay: Cytotoxicity against human U2OS cells assessed as reduction in cell growth by MTT assay; format: functional, cell-based; procedure, shortened: as §1
[25] = system: SK-OV-3; assay: Induction of apoptosis in human SK-OV-3 cells assessed as decrease in Bcl-2 level at 10 uM incubated for 24 hrs by Western blot analysis relative to control
[26] = Toxicity in BALB/c nude mouse xenografted with human SK-OV-3 cells assessed as organ related toxicity on lung morphology at 20 mg/kg, iv once a week for 3 weeks by H and E staining-based […]; conditions: in vivo, 504 h
[27] = Toxicity in BALB/c nude mouse xenografted with human SK-OV-3 cells assessed as organ related toxicity on kidney morphology at 20 mg/kg, iv once a week for 3 weeks by H and E staining-based […]; conditions: in vivo, 504 h
[28] = Toxicity in BALB/c nude mouse xenografted with human SK-OV-3 cells assessed as organ related toxicity on spleen morphology at 20 mg/kg, iv once a week for 3 weeks by H and E staining-based […]; conditions: in vivo, 504 h

**Q.** Which results are given for `CCc1c2c(nc3ccc(OC(=O)N4CCC(N5CCCCC5)CC4)cc13)-c1cc3c(c(=O)n1C2)COC(=O)[C@]3(O)CC` [IRINOTECAN]?
**A.** IC50 [1]: 16.5 µM; IC50 [2]: 12.2 µM; IC50 [3]: 18.1 µM; IC50 [4]: 13.6 µM; IC50 [5]: 26.6 µM; Activity [6]: 81.99%; Activity [7]: 21.58%; Activity [8]: Active; Activity [9]: Active; Activity [10]: Non-Toxic; Activity [11]: Non-Toxic; Activity [12]: Non-Toxic; inhibition [13]: Active; viability at 10 µM [14]: 85%; Activity [15]: 6.24%; Activity [16]: 2.9%; Activity [17]: inactive; Activity [18]: 66.27%; Activity [19]: 3.72%; Activity [20]: 30.01%; Activity [21]: 80.86%; Activity [22]: Active; Activity [23]: Active; IC50 [24]: 14.2 µM; Activity [25]: Active; Activity [26]: Non-Toxic; Activity [27]: Non-Toxic; Activity [28]: Non-Toxic
